The source of these data is ChEMBL document CHEMBL4346701, “Synthesis and biological evaluation of tryptophan-derived rhodanine derivatives as PTP1B inhibitors and anti-bacterial agents” (Eur J Med Chem, 2019).

Assay [1] addresses T1, M-phase inducer phosphatase 2 (Homo sapiens, UniProt P30305).
T1 sequence (P30305 whole entry): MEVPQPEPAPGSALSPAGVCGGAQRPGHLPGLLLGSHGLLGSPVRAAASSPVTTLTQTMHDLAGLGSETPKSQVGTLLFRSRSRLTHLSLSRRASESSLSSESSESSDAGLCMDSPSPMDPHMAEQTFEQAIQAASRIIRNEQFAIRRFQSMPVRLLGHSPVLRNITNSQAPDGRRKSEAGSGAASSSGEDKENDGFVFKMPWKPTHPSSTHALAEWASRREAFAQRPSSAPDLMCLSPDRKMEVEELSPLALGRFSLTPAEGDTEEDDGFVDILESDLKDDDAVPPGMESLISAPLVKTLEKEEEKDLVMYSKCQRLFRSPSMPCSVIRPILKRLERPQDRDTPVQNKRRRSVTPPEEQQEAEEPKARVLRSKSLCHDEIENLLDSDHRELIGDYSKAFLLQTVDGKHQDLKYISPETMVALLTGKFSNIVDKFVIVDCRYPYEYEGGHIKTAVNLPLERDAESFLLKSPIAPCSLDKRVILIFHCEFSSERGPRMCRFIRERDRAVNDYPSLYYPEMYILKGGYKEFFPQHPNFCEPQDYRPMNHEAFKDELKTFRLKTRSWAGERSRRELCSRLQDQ
Put plainly: Inhibition of human recombinant GST-tagged CDC25B expressed in Escherichia coli BL21 (DE3) using pNPP as substrate measured for 2 mins by colorimetric analysis. The procedure, abridged:
(§1)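 pNPP hydrolysis assay. IC50 was derived by regression analysis and given as mean ± SD of three replications.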

For assay [2], the target named is T2, Tyrosine-protein phosphatase non-receptor type 11 (Homo sapiens, UniProt Q06124).
T2 sequence (Q06124 whole entry): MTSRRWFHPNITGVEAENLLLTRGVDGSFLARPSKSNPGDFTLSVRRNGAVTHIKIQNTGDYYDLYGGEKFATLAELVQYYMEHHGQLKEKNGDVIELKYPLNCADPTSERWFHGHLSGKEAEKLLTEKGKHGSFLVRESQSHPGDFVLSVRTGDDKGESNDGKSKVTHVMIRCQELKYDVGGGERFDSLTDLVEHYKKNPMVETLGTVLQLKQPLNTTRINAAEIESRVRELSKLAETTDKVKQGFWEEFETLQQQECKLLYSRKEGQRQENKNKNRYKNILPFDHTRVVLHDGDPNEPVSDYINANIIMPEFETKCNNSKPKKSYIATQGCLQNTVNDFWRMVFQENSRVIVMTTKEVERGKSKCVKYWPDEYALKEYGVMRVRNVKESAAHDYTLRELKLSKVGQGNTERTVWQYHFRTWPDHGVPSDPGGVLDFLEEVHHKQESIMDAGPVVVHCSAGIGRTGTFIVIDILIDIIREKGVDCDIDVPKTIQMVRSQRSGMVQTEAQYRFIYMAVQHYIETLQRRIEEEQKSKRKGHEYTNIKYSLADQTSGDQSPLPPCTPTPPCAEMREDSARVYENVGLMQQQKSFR
Put plainly: Inhibition of human recombinant GST-tagged SHP2 (catalytic domain […] residues) expressed in Escherichia coli BL21 (DE3) using pNPP as substrate measured for 2 mins by colorimetric analysis. The procedure, abridged: as §1

Assay [3] concerns the target T3, Receptor-type tyrosine-protein phosphatase F (Homo sapiens, UniProt P10586). Put plainly: Inhibition of human recombinant GST-tagged LAR (catalytic domain 1275 to 1613 residues) expressed in Escherichia coli BL21 (DE3) using pNPP as substrate at 20 ug/ml measured for 2 mins by colorimetric analysis. The procedure, abridged:
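Single-concentration screen at 20 µg/mL in the pNPP phosphatase assay.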

Assay [4] concerns Staphylococcus aureus. Nature of the assay: Potency index, ratio of MIC of gatifloxacin to MIC of compound for antibacterial activity against Staphylococcus aureus KCTC503 assessed as reduction in bacterial cell growth incubated for 24 hrs by ELISA. Type of assay: functional. (An ELISA detects its analyte on a solid surface through an enzyme-linked reagent.)
The species entered for assay [5] is Homo sapiens. Nature of the assay: Selectivity ratio of IC50 for human recombinant GST-tagged SHP2 to IC50 for human recombinant GST-tagged PTP1B.
Assay [6] has as its target T4, Tyrosine-protein phosphatase non-receptor type 1 (Homo sapiens) (UniProt P18031).
T4 sequence (whole entry): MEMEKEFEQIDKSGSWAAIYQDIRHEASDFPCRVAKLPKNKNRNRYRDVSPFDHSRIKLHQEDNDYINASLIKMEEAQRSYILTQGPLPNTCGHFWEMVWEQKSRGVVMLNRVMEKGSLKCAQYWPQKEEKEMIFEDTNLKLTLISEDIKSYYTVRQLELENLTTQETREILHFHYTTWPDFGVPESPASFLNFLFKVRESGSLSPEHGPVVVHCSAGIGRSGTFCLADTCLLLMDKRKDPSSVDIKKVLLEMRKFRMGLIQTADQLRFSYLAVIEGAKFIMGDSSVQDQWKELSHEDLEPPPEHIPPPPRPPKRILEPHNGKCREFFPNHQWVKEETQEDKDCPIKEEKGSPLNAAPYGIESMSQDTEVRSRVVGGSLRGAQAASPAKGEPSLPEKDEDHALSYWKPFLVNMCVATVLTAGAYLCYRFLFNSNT
Put plainly: Potency index, ratio of IC50 of oleanolic acid to IC50 of compound inhibition of human recombinant GST-tagged PTP1B expressed in Escherichia coli BL21 (DE3) using pNPP as substrate measured for 2 mins by colorimetric analysis.

Assay [7] deals with T3, Receptor-type tyrosine-protein phosphatase F. Put plainly: Inhibition of human recombinant GST-tagged LAR (catalytic domain 1275 to 1613 residues) expressed in Escherichia coli BL21 (DE3) using pNPP as substrate measured for 2 mins by colorimetric analysis.
Assay [8] has as its target T4, Tyrosine-protein phosphatase non-receptor type 1 (Homo sapiens). Put plainly: Inhibition of human recombinant GST-tagged PTP1B expressed in Escherichia coli BL21 (DE3) using pNPP as substrate incubated for 4 to 16 mins and measured for 2 mins by colorimetric analysis. Conditions: TDE = time-dependent effect. The procedure, abridged:
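pNPP used as the phosphatase substrate, with the enzyme assay following earlier published work. IC50 obtained by regression analysis and reported as mean ± SD of three replications.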

For assay [9] the target is unchanged. Nature of the assay: Competitive inhibition of human recombinant GST-tagged PTP1B expressed in Escherichia coli BL21 (DE3) using pNPP as substrate assessed as increase in Km value measured for 2 mins by colorimetric analysis.
Assay [10] has the same target. Nature of the assay: Competitive inhibition of human recombinant GST-tagged PTP1B expressed in Escherichia coli BL21 (DE3) using pNPP as substrate assessed as unchanged Vmax value measured for 2 mins by colorimetric analysis.
For assay [11], the target named is T5, Tyrosine-protein phosphatase non-receptor type 1 (Homo sapiens, UniProt P18031).
T5 sequence (P18031 whole entry): T4 sequence (whole entry)
Put plainly: Competitive inhibition of human recombinant GST-tagged PTP1B expressed in Escherichia coli BL21 (DE3) using pNPP as substrate assessed as inhibitor constant measured for 2 mins by colorimetric analysis.

Calls of active or inactive are those of the source. No cut-off for these calls is given here.

T3 sequence (P10586 whole entry, the tested form may be a part): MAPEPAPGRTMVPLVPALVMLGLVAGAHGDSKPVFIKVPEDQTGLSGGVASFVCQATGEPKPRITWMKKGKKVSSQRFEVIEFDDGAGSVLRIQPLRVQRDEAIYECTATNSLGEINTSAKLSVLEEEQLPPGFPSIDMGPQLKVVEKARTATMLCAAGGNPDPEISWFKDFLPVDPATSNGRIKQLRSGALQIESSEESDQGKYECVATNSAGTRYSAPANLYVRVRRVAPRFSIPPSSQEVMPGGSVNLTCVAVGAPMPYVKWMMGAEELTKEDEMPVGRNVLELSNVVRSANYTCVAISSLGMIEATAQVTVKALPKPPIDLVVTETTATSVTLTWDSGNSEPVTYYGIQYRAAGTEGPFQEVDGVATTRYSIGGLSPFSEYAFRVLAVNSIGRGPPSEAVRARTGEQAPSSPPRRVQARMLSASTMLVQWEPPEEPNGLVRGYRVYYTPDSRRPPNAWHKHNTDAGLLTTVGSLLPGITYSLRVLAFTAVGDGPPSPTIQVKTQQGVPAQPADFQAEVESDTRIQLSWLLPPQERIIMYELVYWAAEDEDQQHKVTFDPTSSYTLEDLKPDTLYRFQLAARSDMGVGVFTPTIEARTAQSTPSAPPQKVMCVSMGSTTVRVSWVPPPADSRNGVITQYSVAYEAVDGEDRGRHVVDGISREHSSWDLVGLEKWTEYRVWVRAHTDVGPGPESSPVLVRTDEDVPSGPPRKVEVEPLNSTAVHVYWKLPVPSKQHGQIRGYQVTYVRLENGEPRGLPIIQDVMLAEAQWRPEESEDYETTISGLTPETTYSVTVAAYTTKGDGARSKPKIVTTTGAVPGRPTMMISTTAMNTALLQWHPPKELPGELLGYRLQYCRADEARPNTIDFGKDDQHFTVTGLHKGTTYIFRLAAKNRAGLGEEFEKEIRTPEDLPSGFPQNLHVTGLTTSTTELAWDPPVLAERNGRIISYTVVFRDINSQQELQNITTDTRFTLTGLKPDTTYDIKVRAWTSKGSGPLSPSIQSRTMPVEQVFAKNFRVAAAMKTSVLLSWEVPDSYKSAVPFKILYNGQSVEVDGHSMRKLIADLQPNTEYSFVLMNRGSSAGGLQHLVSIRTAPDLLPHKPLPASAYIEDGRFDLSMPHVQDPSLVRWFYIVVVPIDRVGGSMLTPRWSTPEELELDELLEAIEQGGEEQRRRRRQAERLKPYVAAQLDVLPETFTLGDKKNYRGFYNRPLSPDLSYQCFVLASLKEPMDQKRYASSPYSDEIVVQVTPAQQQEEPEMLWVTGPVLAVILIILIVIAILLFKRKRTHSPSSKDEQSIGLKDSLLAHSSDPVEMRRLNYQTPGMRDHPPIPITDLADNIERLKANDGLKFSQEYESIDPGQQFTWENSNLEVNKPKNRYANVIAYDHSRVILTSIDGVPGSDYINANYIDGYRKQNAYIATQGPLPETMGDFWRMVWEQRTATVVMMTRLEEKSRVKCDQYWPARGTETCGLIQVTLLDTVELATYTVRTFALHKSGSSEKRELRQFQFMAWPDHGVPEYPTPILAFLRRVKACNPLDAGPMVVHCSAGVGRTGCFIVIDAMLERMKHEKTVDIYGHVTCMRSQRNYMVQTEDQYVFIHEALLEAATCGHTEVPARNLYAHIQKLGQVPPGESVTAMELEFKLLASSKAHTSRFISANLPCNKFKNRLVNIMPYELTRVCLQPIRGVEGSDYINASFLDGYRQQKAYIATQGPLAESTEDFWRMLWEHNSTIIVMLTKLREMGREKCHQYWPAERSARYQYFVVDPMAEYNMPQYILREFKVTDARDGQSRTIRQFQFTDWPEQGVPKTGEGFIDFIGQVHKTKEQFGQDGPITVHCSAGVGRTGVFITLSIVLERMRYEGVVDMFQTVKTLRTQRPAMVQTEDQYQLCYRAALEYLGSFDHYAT

What is called IC50 is the point on the concentration scale where inhibition reaches its midpoint. In the case of `Cc1ccc(COc2ccc3cc(/C=C4\SC(=S)N(C(Cc5c[nH]c6ccccc56)C(=O)O)C4=O)ccc3c2)cc1` (stereo not drawn), the results for the IC50 in assay [1] and in assay [2] were 830 nM and 5810 nM, respectively. Moreover, in [3], the inhibition entry is “inactive”. The Ratio in assay [4] was determined as 2. Moreover, in assay [5], the Ratio IC50 lay in the range of 9 to 10.

As for `O=C(O)C(Cc1c[nH]c2ccccc12)N1C(=O)/C(=C/c2ccc3cc(OCc4ccc(Cl)cc4Cl)ccc3c2)SC1=S` (stereo not drawn), the IC50 in assay [1] came to 490 nM; in [2], 6930 nM. Also, the inhibition result in assay [3] was “inactive”. Further, the Ratio IC50 in assay [5] lay within 9 to 10.

As a reminder, the Ki is a measure of affinity in units of concentration, obtained from inhibition or displacement. In the case of `O=C(O)C(Cc1c[nH]c2ccccc12)N1C(=O)/C(=C/c2ccc3cc(OCc4ccc(Br)cc4)ccc3c2)SC1=S` (stereo not drawn), the Ratio IC50 in assay [6] was 8; in assay [5], 9 to 10. For the same compound, the IC50 in assay [1] came to 320 nM; in assay [2] it was 3800 nM; in assay [7], 29100 nM. Also, the inhibition result in [8] is “Tde”. For the same compound, the inhibition result in [9] and in assay [10] was “Active” in each case. For the same compound, the Ki in [11] stood at 70 nM.
